The source made the active and inactive calls. No cut-off for these calls is given here.
Assays:
Format in all cases: functional
[1] = test system: Radical scavenging activity; test: Antioxidant activity assessed as DPPH radical scavenging activity after 20 min
Outline: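 Percent antiradical activity = (1 − sample/blank absorbance)×100; IC25 from logarithmic regression over 5–6 concentrations; highest concentration tested 400 µM.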

[2] = Antioxidant activity in BALB/c mouse BM cells assessed as inhibition of ROS production; settings: Bone marrow cell
Outline: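 Whole bone marrow cells flushed from tibias and femurs with phenol red-free HBSS pH 7.4, strained through 70 µm, 1 × 10^6 cells/mL. L-012 (40 µM final) and horseradish peroxidase (8 µg/ml final) added; cells mixed with compound from DMSO stock (1% DMSO final). Luminescence read 60 min every 2 min at 37°C; area under curve gives total signal; IC25 from % inhibition versus log concentration, 5–7 concentrations.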

[3] = Antioxidant activity assessed as inhibition of superoxide production by xanthine/xanthine oxidase method
Outline: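 Superoxide generated from 500 µM xanthine with 3.75 mU/mL xanthine oxidase in 0.1 M phosphate buffer pH 7.5, detected as reduction of 500 µM NBT to monoformazan at 560 nm, 25°C, as rate of absorbance change. IC25 from rate versus log concentration, 5–7 concentrations, top concentration 50 µM.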

Structure (SMILES)	IC25 [1] [µM]	IC25 [2] [µM]	IC25 [3] [µM]	Activity [1]	Activity [3]
O=c1c(O)c(-c2ccc(O)c(O)c2)oc2ccccc12	0.7	1.75	0.68	–	–
O=c1cc(-c2cccc(O)c2)oc2c(O)c(O)ccc12	2.7	0.8	2.4	–	–
COc1cccc2oc(-c3ccc(O)cc3)cc(=O)c12	–	1270	–	inactive	inactive
O=c1cc(-c2ccccc2O)oc2cc(O)cc(O)c12	–	5.7	–	inactive	inactive
COc1c(-c2ccccc2)oc2cc(O)ccc2c1=O	–	1050	–	inactive	inactive
COc1ccc2c(=O)cc(-c3ccccc3)oc2c1O	–	3.1	–	inactive	inactive
O=c1cc(-c2ccccc2O)oc2c(O)c(O)ccc12	2.1	0.52	1.2	–	–
COc1ccccc1-c1oc2ccccc2c(=O)c1O	–	49	–	inactive	–
COc1cc([C@@H]2Oc3cc([C@@H]4Oc5cc(O)cc(O)c5C(=O)[C@H]4O)ccc3O[C@H]2CO)ccc1O	61.4	140	7.7	–	–
COc1cc(-c2cc(=O)c3ccccc3o2)ccc1O	–	14.5	–	inactive	inactive
COc1ccc(-c2cc(=O)c3c(O)cc(O[C@@H]4O[C@H](CO[C@@H]5O[C@@H](C)[C@H](O)[C@@H](O)[C@H]5O)[C@@H](O)[C@H](O)[C@H]4O)cc3o2)cc1O	–	–	–	inactive	inactive
COc1ccc(-c2oc3ccc(C)cc3c(=O)c2O)cc1OC	89	–	–	–	–
COc1ccc(C2CC(=O)c3c(O)cc(O[C@@H]4O[C@H](CO[C@@H]5O[C@@H](C)[C@H](O)[C@@H](O)[C@H]5O)[C@@H](O)[C@H](O)[C@H]4O)cc3O2)cc1O (stereo not given in full)	–	–	–	inactive	inactive
C[C@@H]1O[C@@H](OC[C@H]2O[C@@H](Oc3c(-c4ccc(O)c(O)c4)oc4cc(O)cc(O)c4c3=O)[C@H](O)[C@@H](O)[C@@H]2O)[C@H](O)[C@H](O)[C@H]1O	12.2	–	4.5	–	–
O=c1c(O)c(-c2ccc(O)cc2)oc2ccc(O)cc12	4.5	–	–	–	–
O=c1cc(-c2ccc(O)c(O)c2)oc2cccc(O)c12	1.5	–	–	–	–
O=c1cc(-c2cccc(O)c2O)oc2ccccc12	0.5	–	–	–	–
O=C1CC(c2ccccc2O)Oc2ccccc21 (stereo not given) [2'-HYDROXY-FLAVANONE]	–	5620	–	inactive	inactive
COc1c(-c2ccc(O)c(O)c2)oc2cc(O)cc(O)c2c1=O [3-O-METHYLQUERCETIN]	5.9	58	3.6	–	–
O=C1CC(c2ccc(O)cc2)Oc2ccccc21 (stereo not given) [4'-HYDROXY-FLAVANONE]	–	3300	–	inactive	inactive

Structure (SMILES)	IC25 [1] [µM]	IC25 [2] [µM]	IC25 [3] [µM]	Activity [1]	Activity [3]
COc1ccc(-c2cc(=O)c3c(O)cc(O)cc3o2)cc1 [ACACETIN]	–	1180	16.3	inactive	–
O=c1cc(-c2ccc(O)cc2)oc2cc(O)cc(O)c12 [APIGENIN]	–	113	–	inactive	inactive
CN1CCc2cccc3c2[C@H]1Cc1ccc(O)c(O)c1-3 [APOMORPHINE]	–	–	16.2	–	–
O=c1cc(-c2ccccc2)oc2cc(O)c(O)c(O)c12 [BAICALEIN]	1.5	10.4	2.6	–	–
COc1ccc(-c2coc3cc(O)cc(O)c3c2=O)cc1 [BIOCHANIN]	–	33	–	inactive	inactive
O=c1cc(-c2ccccc2)oc2cc(O)cc(O)c12 [CHRYSIN]	–	4480	–	inactive	inactive
Oc1cc(O)c2c(c1)O[C@H](c1ccc(O)c(O)c1)[C@@H](O)C2 [CIANIDANOL]	33.3	168	45.8	–	–
O=c1c(O)c(-c2ccc(O)c(O)c2)oc2cc(O)ccc12 [FISETIN]	7.9	31	2.7	–	–
O=c1c(O)c(-c2ccccc2)oc2cc(O)cc(O)c12 [GALANGIN]	86.4	4.3	–	–	inactive
COc1ccc([C@@H]2CC(=O)c3c(O)cc(O)cc3O2)cc1O [HESPERETIN]	83	647	–	–	inactive
O=c1c(O)c(-c2ccc(O)cc2)oc2cc(O)cc(O)c12 [KAEMPFEROL]	22.6	4	–	–	inactive
O=c1cc(-c2ccc(O)c(O)c2)oc2cc(O)cc(O)c12 [LUTEOLIN]	12.1	13.7	6.9	–	–
O=c1c(O)c(-c2cc(O)c(O)c(O)c2)oc2cc(O)cc(O)c12 [MYRICETIN]	41.8	5.2	6.8	–	–
O=C1C[C@@H](c2ccc(O)cc2)Oc2cc(O)cc(O)c21 [NARINGENIN]	–	551	–	inactive	inactive
O=C(CCc1ccc(O)cc1)c1c(O)cc(O)cc1O [PHLORETIN]	–	300	–	inactive	inactive
O=c1c(O)c(-c2ccc(O)c(O)c2)oc2cc(O)cc(O)c12 [QUERCETIN]	8.1	3.5	3	–	–
O=c1c(O)c(-c2ccc(O)cc2)oc2cc(O)ccc12 [RESOKAEMPFEROL]	4.1	23	48	–	–
Oc1ccc(/C=C/c2cc(O)cc(O)c2)cc1 [RESVERATROL]	349	70	–	–	inactive
C[C@@H]1O[C@@H](O[C@H]2[C@H](Oc3cc(O)c4c(=O)cc(-c5ccc(O)cc5)oc4c3)O[C@H](CO)[C@@H](O)[C@@H]2O)[C@H](O)[C@H](O)[C@H]1O [RHOIFOLIN]	–	201	7.2	–	–
COc1cc(O)c2c(=O)cc(-c3ccccc3)oc2c1 [TECHTOCHRYSIN]	–	160	–	inactive	inactive

— ChEMBL document CHEMBL1146339, “Improved quantitative structure-activity relationship models to predict antioxidant activity of flavonoids in chemical, enzymatic, and cellular systems” (Bioorg Med Chem, 2007)
